Source: PubChem BioAssay (Sanford-Burnham Center for Chemical Genomics)
Shown are actives, neighbours in structure and some others; about 3.1% of the full set was active somewhere.
UBC13 polyUb: UBC13 polyubiquitin chain formation inhibitors, primary screen, biochemical, TR-FRET, uHTS; Ubiquitin-conjugating enzyme E2 N (Homo sapiens), P61088; inhibition, % at 20 µM; actives 0.47% (n = 330,000); in the data active = inhibition above about 45%, passing the limit was not always enough; inconclusive = no clear call, values can overlap the other calls
Target sequence (P61088 whole entry, looked up): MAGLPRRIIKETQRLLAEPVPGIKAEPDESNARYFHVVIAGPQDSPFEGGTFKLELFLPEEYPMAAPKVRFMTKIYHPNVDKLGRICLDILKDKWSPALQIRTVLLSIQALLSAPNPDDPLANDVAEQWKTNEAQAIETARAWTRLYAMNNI
SENP8 block-1: SENP8 protease inhibitors, primary screen, biochemical, luminescence. purified SENP8, Z-RLRGG-aminoluciferin cleavage. inhibition, % at 10 µM. actives 1.2% (n = 330,000); in the data active = inhibition above about 50%
SENP7 block: SENP7 protease inhibitors, primary screen, biochemical, luminescence, uHTS. recombinant SENP7, Z-RLRGG-aminoluciferin luminescence, 40 min. inhibition, % at 5 µM. actives 1.5% (n = 330,000);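 active = inhibition above about 50% at the single test dose, limit read from the data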;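 also: plate controls were DMSO with enzyme for no effect and no enzyme buffer wells for full effect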
SENP6 inh: SENP6 protease inhibitors, primary screen, biochemical, luminescence, uHTS. Recombinant SENP6 catalytic domain, aminoluciferin luminescence. actives 1.8% (n = 330,000). inhibition, % at 10 µM. Sentrin-specific protease 6 (Homo sapiens), Q9GZR1;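 active = inhibition above about 50% at the single tested dose, limit read from the data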;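 also: plate controls were DMSO wells with enzyme for no effect and DMSO wells lacking enzyme for full effect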
Target sequence (Q9GZR1 628-1112 limits assumed): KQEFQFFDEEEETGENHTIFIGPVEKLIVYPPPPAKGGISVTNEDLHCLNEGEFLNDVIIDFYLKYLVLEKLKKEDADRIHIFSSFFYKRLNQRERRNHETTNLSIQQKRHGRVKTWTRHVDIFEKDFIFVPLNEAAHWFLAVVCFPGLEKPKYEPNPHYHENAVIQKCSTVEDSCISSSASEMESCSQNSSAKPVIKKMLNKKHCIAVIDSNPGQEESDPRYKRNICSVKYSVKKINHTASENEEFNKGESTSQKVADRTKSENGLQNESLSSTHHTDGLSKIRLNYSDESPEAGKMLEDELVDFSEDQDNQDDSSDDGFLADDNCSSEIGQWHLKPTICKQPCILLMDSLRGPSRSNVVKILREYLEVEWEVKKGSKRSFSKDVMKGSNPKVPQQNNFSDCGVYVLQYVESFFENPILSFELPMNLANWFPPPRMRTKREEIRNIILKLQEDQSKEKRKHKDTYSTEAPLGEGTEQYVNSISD
Apaf-1 inh: inhibitors of human Apaf-1 apoptosome, primary screen, biochemical, DEVD-Rh110 fluorescence, uHTS; reconstituted apoptosome caspase-3 activity; actives 0.71% (n = 330,000); inhibition, % at 20 µM; Apoptotic protease-activating factor 1 (Homo sapiens), O14727; AID 489030, 2010; active = inhibition of at least 40% at 20 µM;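 also: plate controls were DMSO wells for no effect and DEVD-CHO caspase inhibitor wells for full effect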
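System – cell-free apoptosome with Apaf-1, procaspase-3 and caspase-9 · Buffer or medium – pH 7.5 Hepes buffer with CHAPS, BSA, DTT · Also added – cytochrome c with DEVD-Rh110 · Times – 30 min compound preincubation, 50 min activation, room temperature · Technique – Rh110 fluorescence intensity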
SENP8 block-2: human SENP8 protease inhibitors, primary screen, biochemical, fluorescence, Nedd8 protein substrate, uHTS; Sentrin-specific protease 8 (Homo sapiens), Q96LD8; recombinant SENP8; inhibition, % at 20 µM; actives 0.64% (n = 360,000); in the data active = inhibition mostly above about 40%, no sharp cut-off; inactive = mostly below about 27%
SENP8 inh conf: human SENP8 protease inhibitors, confirmation, biochemical, Nedd8 protein substrate, single concentration; purified SENP8, Nedd8-AMC/pro-Nedd8 cleavage fluorescence, 30 min; actives 15% (n = 1,400); shares compounds with SENP8 block-2; inhibition, % at 25 µM; AID 624319, 2012; in the data active = inhibition mostly above about 39%, no sharp cut-off; inactive = mostly below about 34%
* hit, by the source's call; ? = inconclusive; · = no result shown.

SMILES | UBC13 polyUb | SENP8 block-1 | SENP7 block | SENP6 inh | Apaf-1 inh | SENP8 block-2 | SENP8 inh conf
COc1cc(/C=C(\C#N)c2nc3ccc(C)cc3[nH]2)c([N+](=O)[O-])cc1OC | -17 | -9 | 4 | -14 | 18 | -28 | ·
O=C(CCN1CCN(c2ccccc2)CC1)N/N=C/c1ccc([N+](=O)[O-])o1 | -13 | 8 | 4 | 21 | 10 | 55* | 39
Cc1nn(CC(=O)O)c(C)c1C | 10 | -1 | -6 | -26 | -3 | 12 | ·
CCCS(=O)(=O)NC(=O)C1(C)CCN(C(=O)c2snnc2C)C1 (stereo not drawn) | · | · | · | · | · | 7 | ·
CN(C)c1ccc(C(=O)C(=O)N2CCN(c3ccccc3)CC2)cc1 | · | · | · | · | · | -3 | ·
Clc1ccccc1-c1cnc2sc(NCc3ccc4c(c3)OCO4)nn12 | · | · | · | · | · | 14 | ·
CNc1ccc([N+](=O)[O-])cc1-c1nc2ccccc2[nH]c1=O | -16 | 7 | -10 | 0 | 2 | 42* | 15
CCOc1ccc(C(c2c(C)[nH][nH]c2=O)c2c(C)[nH][nH]c2=O)cc1OC | -11 | -2 | 10 | -3 | 21 | 54* | 35
O=C(/C(=C(\[O-])c1ccccc1)[n+]1ccc2ccccc2c1)c1ccc(Cl)cc1 | -6 | 11 | 18 | 11 | 14 | 46* | 62*
O=C(Nc1ccc(N2CCN(C(=O)c3ccc(Cl)cc3)CC2)cc1)c1ccc([N+](=O)[O-])o1 | · | · | · | · | · | 33* | 26
CCOC(=O)c1c(N)c2cc([N+](=O)[O-])ccc2n1C | -44 | 1 | -9 | -13 | -3 | 47* | 7
c1ccc(-c2nnc(-c3ccncc3)o2)cc1 | 2 | -2 | -6 | 6 | -4 | 39 | ·
O=C1Nc2ccccc2-c2nnnn2C1N1CCCC1 (stereo not drawn) | · | · | · | · | · | 19 | ·
N/C(=N\OCC(=O)Nc1ccccc1)c1nonc1N | 5 | -7 | 2 | 5 | -3 | 5 | ·
CSc1ccc(CN2CCC(C)(Oc3cnc(Cl)c4ccccc34)C2)cc1 (stereo not drawn) | · | · | · | · | · | -65 | ·
Cc1ccc(S(=O)(=O)N2[C@H](CC(=O)c3cccs3)OC[C@@H]2C(C)C)cc1 | · | · | · | · | · | 20 | ·
O=C1NC(Cc2ccccc2)c2nc3ccc(F)cc3c(=O)n2-c2ncccc21 (stereo not drawn) | · | · | · | · | · | 11 | ·
CC1CCN(C(=O)c2[nH]cnc2C(=O)Nc2ccccc2F)CC1 | · | · | · | · | · | 8 | ·
O=C(CNC1CCN(Cc2ccccc2)CC1)Nc1ccc(S(=O)(=O)N2CCCCC2)cc1 | 1 | -13 | 0 | -20 | -2 | 43* | 8
O=CNc1cc(-c2ccoc2)cn2c(-c3ccc(F)cc3)cnc12 | · | · | · | · | · | -209 | ·
O=c1c2ccccc2c(C=NCc2ccccn2)c(O)n1-c1ccccc1 | -28 | -5 | -10 | 17 | 3 | 26* | -14
O/N=C/c1ccccc1OCc1ccccc1Cl | 1 | -3 | 2 | -7 | 10 | 16 | ·
CC(C)C[C@H](N)C(=O)N1CCC(C(=O)N[C@H](C(=O)NC(C)c2ccccc2)C(C)C)CC1 (stereo partly drawn) | 7 | 4 | -8 | 7 | -1 | 42* | 11
O=C(C[C@H]1CC[C@H]2[C@@H](COC[C@H](O)CN2Cc2ccccc2)O1)NCCCN1CCOCC1 | · | · | · | · | · | 15 | ·
O=C(Cn1c(=O)n(CCC(=O)N2CCc3ccccc3C2)c(=O)c2ccccc21)NCC1CCCO1 (stereo not drawn) | · | · | · | · | · | 62* | 16
SMILES | UBC13 polyUb | SENP8 block-1 | SENP7 block | SENP6 inh | Apaf-1 inh | SENP8 block-2 | SENP8 inh conf
CCOC(=O)C1C(=O)CC(C)(O)C(C(=O)OCC)C1c1ccc([N+](=O)[O-])cc1 (stereo not drawn) | 2 | -1 | 0 | -9 | 0 | 46* | 27
CCC(=O)N1CCN(c2ccc(NC(=O)c3ccc([N+](=O)[O-])o3)cc2)CC1 | · | · | · | · | · | 43* | 26
Brc1ccc2[nH]ncc2c1 | -4 | 2 | 10 | -24 | -29 | 13 | ·
COc1ccc(CCN2CC(C(=O)NCCCc3ccncc3)CCC2=O)cc1 (stereo not drawn) | · | · | · | · | · | -54 | ·
CCn1c(C)nc2cc(C(=O)NNS(=O)(=O)c3ccccc3F)ccc21 | 5 | 5 | -1 | -12 | -1 | 42* | -8
Cc1nnc(N/N=C/c2cccc(C(F)(F)F)c2)n1N | -6 | 2 | 4 | 3 | -1 | 49* | 22
COc1ccc(N=C2S/C(=C\c3ccc(C)s3)C(=O)N2CC(C)C)cc1 | -2 | -6 | -1 | 3 | 17 | 44* | 16
O=C1c2ccccc2C(c2nc3ccccc3[nH]2)N1Cc1ccco1 (stereo not drawn) | · | · | · | · | · | 0 | ·
CC(C)[C@@H](C(=O)NCC1CCCO1)N1C(=O)N2CCc3c([nH]c4ccccc34)[C@@]2(C)C1=O (stereo partly drawn) | 2 | -10 | -20 | -8 | 9 | 51* | 13
Cc1ccc(C)c(Oc2cc(NN3CCCCC3)c([N+](=O)[O-])cc2[N+](=O)[O-])c1 | -2 | 0 | 8 | -8 | 15 | 42* | 18
CC(C)[C@@H]1O[C@H](CCc2ccccc2)CC2=C1C(=O)OC(C)(C)O2 | · | · | · | · | · | 9 | ·
Cc1nc2c(O)c3c(c(O)c2nc1C)C1C=CC3CC1 | · | · | · | · | · | 42* | 7
O=C(O)c1ncsc1-c1ccccc1 | 9 | -3 | -3 | -12 | -15 | 43* | 23
CSc1ccc(Cn2c(C)c(C(=O)NCCC#N)sc2=O)cc1 | · | · | · | · | · | -1 | ·
COc1ccc(C#Cc2cnc3c(c2)C(=O)N([C@H](C)CO)C[C@@H](C)[C@H](CN(C)C(=O)CN(C)C)O3)cc1 | · | · | · | · | · | -76 | ·
OCc1ccccc1O[C@@H]1O[C@H](CO)[C@@H](O)[C@H](O)[C@H]1O | 5 | 2 | -3 | -3 | -13 | 49* | 3
CCOc1ccc(N(CC(=O)NCc2ccccc2)S(C)(=O)=O)cc1 | 0 | 2 | 11 | -11 | -11 | 48* | 28
